Several values for one entry are separate records, joined by “and”; a condition that tells them apart may be missing. Equal values may be shown once. Entries after “also recorded” stand apart in the source; their conditions may differ. Read-outs that look alike come from different tables or passages of the source.
What was measured:
[1] = cited from earlier work
HCT116 xenograft tumors [2] = experiment: Efficacy experiment 1: tumor volume, i.p. dosing; type: in vivo, NSG mice; details: for tumor volumes at conclusion of study: day 28, Rh-PPO vs oxaliplatin 7.5 mpk i.p.
Summary of the method: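 NSG mice (23 to 34 g) were given 2.5 × 10^6 HCT116 cells in 100 μL McCoy's 5A with 10% FBS, s.c. in the right flank. At ~100 mm3 (11 to 12 d), mice were randomized (10 to 13/group). Test compound in saline was given i.p. three or four times weekly. Vehicle was 0.9% NaCl. Platinum reference in 5% dextrose was given i.p. twice weekly. Mice also received 2 mL s.c. saline twice weekly. Calipers twice weekly; TV = W2L/2.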

[3] = Rhodium and platinum content of tissues after i.p. treatment; type: in vivo, NSG mice; details: Rh-PPO 1 mpk, oxaliplatin 7.5 mpk i.p.
[4] = system: HCT116O MMR-deficient cells; details: cited from earlier work; for IC50: HCT116O MMR-deficient cells
HCT116 xenograft tumors [5] = experiment: Survival rate and cause of death, efficacy experiment 1; type: in vivo, NSG mice
Summary of the method: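 HCT116 s.c. xenograft NSG mice received i.p. vehicle, test compound or platinum reference plus s.c. saline hydration; n = 10 to 13 per group. Mice were removed when found dead, when declining health required killing, or when tumor diameter exceeded 15 mm. Survival versus starting number gave Kaplan–Meier curves. ILS = (DaysT – DaysC)/DaysC against vehicle controls.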

NSG mice = experiment: Maximum tolerated dose; type: in vivo; details: for start of notable symptoms of distress and inactivity: mice killed before end of 10-d study
Summary of the method: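 Weighed NSG mice received test compound dissolved in saline i.p. at 1, 2, 5 or 15 mpk, once daily for 10 consecutive days. Clinical observations and body weights were recorded daily. Surviving animals were killed with carbon dioxide at study end.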

[6] = Mouse body weights during i.p. treatment; type: in vivo, NSG mice; details: Rh-PPO treatment groups, both i.p. schedules
[7] = Plasma pharmacokinetics after i.p. dose; type: in vivo, NSG mice; details: for AUC0–8 h / Cmax / t1/2: mouse plasma
Summary of the method: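 After the final i.p. dose (0.5 or 1 mpk) in xenograft-bearing NSG mice, blood was taken by cardiac puncture at 0.5, 1, 2, 4 and 8 h (three mice/group/time) into heparinized vials on ice. Plasma was spun at 15,000 × g, 5 min, RT, and stored at −80 °C. Proteins were precipitated with acetonitrile containing a rhodium-complex internal standard. Intact complex was measured by LC-MS/MS; AUC0–8 h came from the concentration curve.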

Aqueous solubility = type: physicochemical
HCT116 xenograft tumors [8] = experiment: Intratumoral efficacy experiment; type: in vivo, NSG mice; details: 1 mpk intratumoral
[9] = Stability in rat liver microsomes; type: in vitro ADME
CRC cell lines = details: on average across CRC cell lines; cited from earlier work
[10] = First mouse experiments exploring the administration route; type: in vivo
Stability in rat plasma = type: in vitro ADME
[11] = Histological analyses of collected tissues; type: in vivo, NSG mice; details: Rh-PPO-treated mice, i.p.

## O=C1[O][Pt]2([NH][C@@H]3CCCC[C@H]3[NH]2)[O]C1=O [oxaliplatin, reference compound]
[1]
  half-life: 0.235 h
HCT116 xenograft tumors [2]
  tumor volumes at conclusion of study: statistically similar tumor volumes
[3]
  distribution of metal among organs: platinum was distributed evenly
[4]
  IC50: 27.5 µM
HCT116 xenograft tumors [5]; 7.5 mpk i.p.
  mouse deaths: found dead in cage: 45.5%

## [Rh(chrysi)(phen)(2-(pyridine-2-yl)propan-2-ol]Cl2 [Rh-PPO]
NSG mice; 1, 2, 5 mpk i.p. daily
  body weight change in MTD study: lost body weight in a dose-dependent manner
NSG mice; 1 mpk i.p. daily for 10 d
  clinical observations: only mild symptoms of distress; also recorded: tolerated over a 10-d period with minor indications of systemic toxicity
NSG mice; 2 mpk i.p. daily
  start of notable symptoms of distress and inactivity: 4 days
NSG mice; 5 mpk i.p. daily
  start of notable symptoms of distress and inactivity: 2 days
HCT116 xenograft tumors [2]; Rh-PPO treatment groups (0.5 and 1 mpk i.p.), day 21, efficacy experiment 1
  reduction in tumor volume relative to vehicle: 25 ± 2.7% and 25%
HCT116 xenograft tumors [2]
  tumor volumes at conclusion of study: statistically similar tumor volumes
[6]
  significant mouse weight loss (more than 15% of original body weight): neither treatment schedule resulted in significant mouse weight loss
[7]; 0.5 mpk i.p.
  AUC0–8 h: 1.31 µM·h
  Cmax: 450 nM
  t1/2: 1.11 h
[7]; 1 mpk i.p.
  exposure level (Cmax) relative to in vitro cell IC50 of 250 nM: ~2.5 fold
  AUC0–8 h: 1.52 µM·h
  Cmax: 650 nM
  t1/2: 1.79 h
[7]; i.p. dosing, 0.5 and 1 mpk
  time to peak plasma concentration: ≤ 30 min
[7]; read-out: maximum plasma concentration (Cmax), 1 mpk i.p.
  Cmax: 650 nM
[3]
  distribution of metal among organs: accumulation of rhodium most significantly in the liver
Aqueous solubility
  aqueous solubility: high aqueous solubility
HCT116 xenograft tumors [8]
  toxicity of intratumoral administration: significant systemic toxicity; also recorded: unacceptably toxic
[9]
  stability in rat liver microsomes: up to 4 h
CRC cell lines
  potency relative to cisplatin: five times more potent
[4]
  IC50: 0.25 µM
[4]; MMR-deficient HCT116O vs matched MMR-proficient HCT116N
  cytotoxicity toward HCT116O compared to HCT116N cells: highly potent and selective cytotoxicity
HCT116 xenograft tumors [5]; Rh-PPO 0.5/1 mpk, oxaliplatin 7.5 mpk i.p.
  increase in life span (ILS) relative to vehicle: 12%
HCT116 xenograft tumors [5]; Rh-PPO 1 mpk, oxaliplatin 7.5 mpk i.p.
  mice killed due to poor health and inactivity: 10%
HCT116 xenograft tumors [5]; both Rh-PPO treatment groups
  mice that died due to tumors reaching maximum allowable size (15 mm): 90%
[10]; 20 mpk i.v.
  tolerability of i.v. administration: not well tolerated
[10]; oral
  oral bioavailability: zero oral bioavailability
Stability in rat plasma
  stability in rat plasma: up to 4 h
[11]
  organ morphology (histology): normal organ morphology
